Here are results for 95 compounds from ChEMBL document CHEMBL4513216, “Probing the Open Global Health Chemical Diversity Library for Multistage-Active Starting Points for Next-Generation Antimalarials” (ACS Infect Dis, 2020).

Molecules are shown by their SMILES.

This series is described as follows: Toxicity liver stage against HepG2, at 10uM. The format is cell-based. Further details: test concentration 10 uM, cell line HepG2-A16-CD81EGFP. The following applies: human, HepG2-A16-CD81EGFP cells; read-out: INHIBITION
The method in brief:
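Uninfected HepG2-A16-CD81EGFP cells, 3 × 10^3 per well, 1536-well, plated on prespotted compound at 10 μM final, parasite-free screening media added to match infected plates; puromycin 10 μM positive, DMSO 0.5% negative; run in parallel with 48 h PbLuc assay at 37 °C, 5% CO2; viability by CellTiter-Glo luminescence, normalized to controls.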

Turning to `COc1ccc(CN2CC(O)CN(C(=O)OCC(C)(C)C)CC2=O)cc1` (stereo not given), the cytotoxicity at 10 µM is 2.55%.

Turning to `Cc1csc(CCNC(=O)N2CCC(n3cccc3)CC2)n1`, the cytotoxicity at 10 µM came out at 3.98%.

On to `COc1cc(C2(C(=O)N3CCCC(n4cncn4)C3)CC2)ccc1C` (stereo not given), for which the cytotoxicity at 10 µM was -6.16%.

In the case of `NC(=O)C(c1ccc(F)cc1)N1CCN(CCO)CC1` (stereo not given), the cytotoxicity at 10 µM was -5.46%.

In the case of `CCCS(=O)(=O)N1C[C@H]2CC[C@@H](C1)N(Cc1cscn1)C2=O`, the cytotoxicity at 10 µM stood at 12.8%.

With `CCc1cc(C(=O)N2CCCC(Cc3ccc(NC)nn3)C2)on1` (stereo not given), the cytotoxicity at 10 µM is -14.1%.

Regarding `Cc1cccc(CN2C(=O)C[C@@H]3[C@@H]2CCN3Cc2ccsc2)n1`, the cytotoxicity at 10 µM was -6.63%.

`Cc1cccc(OCCC(=O)N2CCCN(CC(N)=O)CC2)c1C`: the cytotoxicity at 10 µM was -7.28%.

On to `NCCO[C@H]1C[C@@H](O)C12CCN(Cc1c(F)cccc1F)CC2`, for which the cytotoxicity at 10 µM was -20%.

For the compound `CC(C)Oc1ncccc1CNC(=O)N1CCC1`, the cytotoxicity at 10 µM was -7.6%.

Turning to `NC(=O)C(NC(=O)c1cc(Cl)c[nH]1)c1ccccc1` (stereo not given), the cytotoxicity at 10 µM is -0.589%.

For the compound `COc1ccc(CNc2cccnc2-n2cccn2)cc1OC`, the cytotoxicity at 10 µM turned out to be 7.25%.

`Cc1cc(C(=O)NCc2ccco2)nn1C`: the cytotoxicity at 10 µM is -2.8%.

On to `CCOC(=O)C1CCN(C(=O)c2cc(OCC)c3ccoc3c2)CC1`, for which the cytotoxicity at 10 µM was determined as 34.4%.

With `CC(Cn1cccn1)NC(=O)CCC(=O)c1cccs1` (stereo not given), the cytotoxicity at 10 µM is -2.39%.

For the compound `O=C(CO)N1CCN(S(=O)(=O)CCCF)CC1`, the cytotoxicity at 10 µM is -0.655%.

As for `COc1cc(OC)cc(N2CCC(NCc3ccsc3)C2=O)c1` (stereo not given), the cytotoxicity at 10 µM was found to be 0.347%.

As for `O=C(O)c1cncc(Cc2ccccc2F)c1`, the cytotoxicity at 10 µM worked out at 0.812%.

In the case of `CN(Cc1cscn1)C1CCN(C(=O)OC(C)(C)C)CC1`, the cytotoxicity at 10 µM is -3.76%.

With `COCc1n[nH]c2c1CN(Cc1cccs1)C2`, the cytotoxicity at 10 µM came out at 3.3%.

Regarding `CNS(=O)(=O)CC1CCCN1C(=O)c1ccc(C)c(C)c1` (stereo not given), the cytotoxicity at 10 µM was -6.93%.

In the case of `O=c1[nH]c(NCc2cccc(-c3ccccc3)c2)nc2c1CCNC2`, the cytotoxicity at 10 µM stood at 3.3%.

On to `Cc1nc(C2CCN(S(C)(=O)=O)CC2)nc(N2CCCC2)c1C`, for which the cytotoxicity at 10 µM was determined as 4.48%.

For `Cc1cccnc1NC(=O)NCc1cccnc1OC(C)C`, the cytotoxicity at 10 µM is -8.75%.

As for `O=C(NCCC(O)c1cccs1)c1ccco1` (stereo not given), the cytotoxicity at 10 µM was -14.7%.

For `CSC(C)C(=O)N1CCN(CC(C)(C)O)CC1` (stereo not given), the cytotoxicity at 10 µM is -10.2%.

In the case of `O=c1nc(CNc2ccccc2)[nH]n1Cc1ccccc1`, the cytotoxicity at 10 µM was 4.13%.

In the case of `COc1ccccc1OCc1cc(C(=O)N2C[C@@H](C)O[C@@H](C)C2)n[nH]1`, the cytotoxicity at 10 µM is -4.91%.

`Cc1cc(CNc2nccc(N)n2)c2[nH]c(C)c(C)c2c1`: the cytotoxicity at 10 µM was -1.86%.

On to `COC(=O)NCC1CCC2(CCNCC2)O1` (stereo not given), for which the cytotoxicity at 10 µM came out at 1.82%.

As for `CCCN1C[C@@H]2CC[C@H]1CN(Cc1ccc(-n3cccn3)cc1)C2`, the cytotoxicity at 10 µM is 5.05%.

As for `CCOC(=O)[C@]12CCCN(Cc3nccs3)C[C@H]1CN(C(C)=O)C2`, the cytotoxicity at 10 µM was -2.99%.

Turning to `CC(C1CCN(Cc2c(Cl)cncc2Cl)CC1)N1CCN(C)CC1` (stereo not given), the cytotoxicity at 10 µM is -12.2%.

As to `COc1ccc(S(=O)(=O)NCC(C)(O)c2cccs2)cc1Cl` (stereo not given), the cytotoxicity at 10 µM was -11.5%.

As to `Cc1ccc([C@@]2(O)CC[C@@H]3CN(S(=O)(=O)C(C)C)C[C@@H]32)cc1`, the cytotoxicity at 10 µM is -38.9%.

Take `CN(C)CCOCc1nnc2n1CCN(Cc1ccc(F)cc1)CC2`: the cytotoxicity at 10 µM was -5.63%.

As to `Cc1ccsc1[C@@H]1CCN(C(=O)CCc2nc3ccccc3[nH]2)C[C@H]1O`, the cytotoxicity at 10 µM was -1.67%.

For the compound `NC(=O)CCN(C(=O)CSc1ccc(F)cc1)c1ccc(F)cc1`, the cytotoxicity at 10 µM was -2.17%.

Consider `Cc1ccc(CN2CCC3(CCC3NS(=O)(=O)c3ccccc3)CC2)o1` (stereo not given), for which the cytotoxicity at 10 µM was -2.97%.

As for `CC(C)CN1CCN(C(=O)c2ccn(C)c(=O)c2)CC1`, the cytotoxicity at 10 µM was -17.2%.

For `CSC1=Nc2c(cnn2-c2ccc(Cl)cc2)C2=NCCCN12`, the cytotoxicity at 10 µM was found to be 7.41%.

For `CNC(=O)c1ccc(N(C)C2CCC2)nn1`, the cytotoxicity at 10 µM was found to be 4.49%.

For the compound `CC(O)(CNC(=O)NCCc1ccc2c(c1)CCO2)c1ccccc1` (stereo not given), the cytotoxicity at 10 µM is 6.36%.

Take `CC(C(=O)Nc1ccc(N2CCOCC2)nc1)n1cncn1` (stereo not given): the cytotoxicity at 10 µM is -33.9%.

Regarding `COCC1CN(C(=O)c2cnc(C)cn2)Cc2ncnn2C1` (stereo not given), the cytotoxicity at 10 µM came to 2.31%.

Turning to `O=C(N[C@@H]1CN(c2ncc(F)cn2)[C@@H]2COC[C@@H]21)c1cscn1`, the cytotoxicity at 10 µM was -139%.

In the case of `Cc1nc(N2CCN(C(=O)c3cccs3)CC2)cc(-n2cccc2)n1`, the cytotoxicity at 10 µM turned out to be 1.01%.

For the compound `CN1CC(c2ccccc2)CC2(CCN(C(=O)c3ccccc3)CC2)C1` (stereo not given), the cytotoxicity at 10 µM is -0.0342%.

Take `O=C(NCC1CC2(CO1)CN(c1ncccn1)C2)C1CCC1` (stereo not given): the cytotoxicity at 10 µM is -107%.

Turning to `CC(C)n1cnnc1Cn1c(=O)ccc2ccccc21`, the cytotoxicity at 10 µM stood at 5.62%.

Turning to `CC(C)NC(=O)N1CCc2ncnc(-c3ccncc3)c2CC1`, the cytotoxicity at 10 µM was -0.736%.

On to `COc1ccc(Cl)cc1-c1cc(NC(=O)C2CNC(=O)N2)[nH]n1` (stereo not given), for which the cytotoxicity at 10 µM is -1.12%.

As to `Cn1nccc1C(=O)NC(C)(C)c1noc(C(C)(C)C)n1`, the cytotoxicity at 10 µM was found to be 8.22%.

As for `CN(C)Cc1cc(=O)n2c(n1)CN(CC1CCOCC1)CCC2`, the cytotoxicity at 10 µM amounted to 6.37%.

Consider `CCS(=O)(=O)N1CCO[C@H]2[C@H](OCC3CCCC3)CC[C@@H]21`, for which the cytotoxicity at 10 µM is -9.6%.

Consider `CCN(CC)C(=O)CNC(=O)c1c[nH]c2ccc(OC)cc12`, for which the cytotoxicity at 10 µM is -0.527%.

In the case of `c1cc(-c2noc([C@@H]3CCCN3C3CCC3)n2)cc(N2CCCC2)n1`, the cytotoxicity at 10 µM came out at 5.94%.

For `CCOc1ccc(C(F)(F)F)cc1NCc1nc(C)c(C)o1`, the cytotoxicity at 10 µM is -45.3%.

As for `CC(C)NC(=O)c1sc2ccccc2c1C1CCC(CN)CC1` (stereo not given), the cytotoxicity at 10 µM was -3.28%.

As for `Cc1ccc(CN2CCC(n3cc(C(O)c4ccccc4)nn3)CC2)o1` (stereo not given), the cytotoxicity at 10 µM stood at 2.11%.

Turning to `Cc1cc(N2CCc3cnc(C)nc3C2)n2nc(C(F)(F)F)nc2n1`, the cytotoxicity at 10 µM was 0.769%.

Regarding `CCCc1cc(N2CCCCC2Cn2cc(C)cn2)n2ncnc2n1` (stereo not given), the cytotoxicity at 10 µM is -0.554%.

Take `CN(C)c1cccc(C(=O)NCC2(O)CCOCC2)c1`: the cytotoxicity at 10 µM is 10.3%.

With `O=C(CCN1CCOC(C(F)(F)F)C1)NCc1ccccc1Cl` (stereo not given), the cytotoxicity at 10 µM was -3.13%.

On to `Cn1c(CS(=O)(=O)c2ccc(Cl)cc2)cc(=O)n(C)c1=O`, for which the cytotoxicity at 10 µM is 7.5%.

As for `CC(C)c1noc(CCC(=O)NCC2CC2)n1`, the cytotoxicity at 10 µM is -28.7%.

`CN(C)C(CNS(=O)(=O)c1cnn(C)c1)c1cccc(F)c1` (stereo not given): the cytotoxicity at 10 µM came out at 5.66%.

Consider `Cc1ccc(CC(=O)NC2CCN(c3cccc(Cl)c3)C2)cn1` (stereo not given), for which the cytotoxicity at 10 µM turned out to be 2.49%.

As to `CC(=O)NCc1nnc2n1CCN(Cc1cccs1)C2`, the cytotoxicity at 10 µM was -149%.

With `COC1C[C@@H]2CN(C(=O)c3cc4cccc(F)c4[nH]3)C[C@@H]2C1` (stereo not given in full), the cytotoxicity at 10 µM turned out to be 1.51%.

Turning to `O=C1CO[C@H]2CN(S(=O)(=O)c3ccccc3)C[C@H]2N1Cc1ccccn1`, the cytotoxicity at 10 µM was -1.11%.

As to `Cc1csc(C2CCCN(C(=O)c3cc(Cl)c[nH]3)C2)n1` (stereo not given), the cytotoxicity at 10 µM is -8.21%.

Consider `CCOC(=O)N1CCN(C(=O)Cn2ccc3ncccc3c2=O)CC1`, for which the cytotoxicity at 10 µM is -4.99%.

Consider `CCCc1noc(CCC(=O)Nc2cc(C(F)(F)F)c[nH]c2=O)n1`, for which the cytotoxicity at 10 µM was -7.21%.

For the compound `Cn1cc(C(=O)NCc2cncc3c2CCN(S(C)(=O)=O)C3)cn1`, the cytotoxicity at 10 µM is -105%.

As to `COCc1nc(C(=O)N(Cc2ccccc2)CC(C)C(=O)O)cs1` (stereo not given), the cytotoxicity at 10 µM was determined as 4%.

For `O=C(c1ccoc1)N1CCC2(CCC(=O)N2Cc2ccncc2)CC1`, the cytotoxicity at 10 µM is -1%.

`Cc1cc(NC(=O)CN2CCCC2Cn2nc(C)nc2C)on1` (stereo not given): the cytotoxicity at 10 µM is -3.31%.

As to `CN1CSC[C@H]1C(=O)N1CCC(CCc2ccccc2)CC1`, the cytotoxicity at 10 µM came out at 3.23%.

Turning to `COc1ccc(-c2cnc(N(C)C)nc2C2CN(C(C)=O)CCO2)cc1` (stereo not given), the cytotoxicity at 10 µM was -31.9%.

With `COC(=O)c1ccc(-c2cc(C(F)(F)F)cc(N(C)C)n2)cc1`, the cytotoxicity at 10 µM is -0.409%.

Consider `Cn1cc(S(=O)(=O)NC(=O)C2(c3ccccc3)CCC2)cn1`, for which the cytotoxicity at 10 µM is -6.85%.

Turning to `Cc1noc(C)c1CN1C[C@@H]2C[C@@H](C)O[C@@H]2C1`, the cytotoxicity at 10 µM was 4.06%.

As to `O=c1[nH]c(N2CC(O)C2)nc2c1cnn2-c1ccccc1`, the cytotoxicity at 10 µM is 1.92%.

Regarding `Cc1cc(C)cc(NS(=O)(=O)c2cc3c(c(C(=O)O)c2)OCCO3)c1`, the cytotoxicity at 10 µM stood at 0.289%.

Turning to `CCc1[nH]ncc1C(=O)N1CCCN(Cc2cnn(C(C)C)c2)CC1`, the cytotoxicity at 10 µM is -12%.

As to `CSCC(=O)N[C@H]1CC[C@H](Nc2nccc(-c3cccnc3)n2)C1`, the cytotoxicity at 10 µM is 9.87%.

On to `CC(C)c1nnc(NC(=O)N(C)Cc2ccc(C(N)=O)cc2)s1`, for which the cytotoxicity at 10 µM amounted to 12%.

On to `CC(=O)N1CCC2(CC1)[C@@H]1CN(Cc3cccnc3)C[C@@H]1C(=O)N2C`, for which the cytotoxicity at 10 µM was 4.73%.

In the case of `O=C(c1ccc2c(c1)CCC2)N1CC[C@H](O)[C@]2(CCCO2)C1`, the cytotoxicity at 10 µM is -8.97%.

Regarding `Cc1ccccc1C(CC(=O)NCC(N)=O)c1ccccc1` (stereo not given), the cytotoxicity at 10 µM is 5.17%.

With `CN(CCC(F)(F)F)C(=O)C1CCCN1C(=O)OC(C)(C)C` (stereo not given), the cytotoxicity at 10 µM was -0.653%.

For the compound `O=C(O)C1(Cc2cc(-c3ccc(F)cc3)no2)CCOCC1`, the cytotoxicity at 10 µM is -20.8%.

`Cc1ccccc1CSc1nc(N)cc(N2CC[C@@H](O)C2)n1`: the cytotoxicity at 10 µM is 0.28%.

`CCOCC1CN(C(=O)c2ccnnc2)Cc2cnn(C)c21` (stereo not given): the cytotoxicity at 10 µM worked out at 7.07%.
